Shown are actives, neighbours in structure and some others; about 1.2% of the full set was active somewhere.
Rin1-Abl PPI inh: inhibitors of human Rin1-Abl protein interaction. P00519+Q13671. TR-FRET Rin1/Abl binding, biochemical. inhibition, % at 7.35 µM. actives 0.4% (n = 360,000). AID 588664; in the data active = inhibition above about 5%, passing the limit was not always enough
GalR3 antagonist: human GalR3 antagonism | O60755 | inhibition, % at 3 µM | actives 0.44% (n = 360,000) | HEK293 GalR3-CNG cAMP membrane potential fluorescence; galR3 body fused to GalR1 C-terminus;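 active = inhibition above the screen-wide average plus 3 SD, cut at about 13% in these data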;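 also: forskolin and galanin both at EC90 stimulate the cells; cAMP rise reported by CNG channel membrane potential dye signal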
ARFGAP1 inhibitor: inhibits rat ARF GTPase activating protein 1 | inhibition, % at 16.5 µM | Arfgap1-stimulated ARF1 GTP hydrolysis, GDP FP detection | Q62848 | actives 0.26% (n = 360,000);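 active = inhibition above a per-plate limit, mean inhibition of low control wells plus 3 SD, cut at about 25% in these data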
Target sequence (Q62848 1-136 limits assumed): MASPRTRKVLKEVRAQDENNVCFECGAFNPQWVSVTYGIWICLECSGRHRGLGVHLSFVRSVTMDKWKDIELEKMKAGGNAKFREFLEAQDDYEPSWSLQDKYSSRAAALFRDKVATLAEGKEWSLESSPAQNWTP
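Material: rat Arfgap1 catalytic domain, aa 1-136; also added: human ARF1(Δ1-17)-GTP substrate; compound dosing: one concentration, 16.5 µM, DMSO 1.26%; incubation: GTP hydrolysis reaction 2 h at 25 °C; measured by: Tracer-displacement fluorescence polarization with EDTA stop, 620/688 nm; evaluation: % inhibition from polarization; repeats: one replicate per compound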
ASAP1 GAP inh: inhibitors of human ASAP1 ArfGAP activity | Q9ULH1 | ASAP1-stimulated ARF1 GTP hydrolysis, GDP FP detection | inhibition, % at 16.5 µM | actives 0.19% (n = 360,000) | AID 624377; in the data active = inhibition above about 25%
Target sequence (Q9ULH1 325-724 limits assumed): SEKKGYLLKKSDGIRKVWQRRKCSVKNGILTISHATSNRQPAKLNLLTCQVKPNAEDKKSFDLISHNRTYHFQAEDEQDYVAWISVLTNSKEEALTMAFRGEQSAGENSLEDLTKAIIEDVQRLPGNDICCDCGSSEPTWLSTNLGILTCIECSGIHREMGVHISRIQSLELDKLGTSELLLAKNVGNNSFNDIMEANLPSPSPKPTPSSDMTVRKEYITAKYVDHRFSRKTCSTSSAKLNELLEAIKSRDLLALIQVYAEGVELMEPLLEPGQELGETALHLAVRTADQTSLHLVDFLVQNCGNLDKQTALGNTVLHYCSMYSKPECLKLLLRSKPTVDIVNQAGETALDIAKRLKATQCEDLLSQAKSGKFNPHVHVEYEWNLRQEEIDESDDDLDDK
Rin1-Abl confirm: Rin1-Abl interaction inhibition confirmation; actives 49% (n = 1,300); inhibition, % at 7.35 µM; shares compounds with Rin1-Abl PPI inh; TR-FRET Rin1-Abl binding, purified proteins
GFP quench: counter-screen for Rin1-Abl inhibitors: GFP fluorescence quenchers; inhibition, % at 6.75 µM; shares compounds with Rin1-Abl PPI inh; AID 602125; actives 8.5% (n = 1,300); inhibitors/quenchers counterscreen;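 also: ABL1-eGFP fusion protein alone without its partner RIN1-SBP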
GFP quench DR: quenches GFP in dose response, Rin1-Abl counter-screen; shares compounds with Rin1-Abl PPI inh; GFP fluorescence interference/quenching counterscreen; IC50, µM; 230 tested, under 10 active; call rule not given here;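 also: ABL1-eGFP fusion protein alone without its RIN1 binding partner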
Of the large screens only hits and unclear results are named; the others gave an inactive call (follow-up assays come after a bar, where shown). Rule as the data show it, unless noted: active = inhibition above about 6.5%; inactive = the rest.

CCn1c2ccccc2c2cc(CN3CCN(S(C)(=O)=O)CC3)ccc21	Rin1-Abl PPI inh 6.1 | Rin1-Abl confirm inactive | GFP quench inactive
O=[N+]([O-])c1ccc2c(c1)-c1ccccc1C2=NO	none
COC(=O)C1=C(C)N(Cc2ccc(C(F)(F)F)cc2)C(=NCc2ccccc2C(F)(F)F)NC1c1ccccc1C(F)(F)F (stereo not given)	none (no result: Rin1-Abl PPI inh)
Cc1c2cc(O)c(=O)cc-2oc2cc(O)c(O)cc12	Rin1-Abl PPI inh 65 | Rin1-Abl confirm 88 | GFP quench inactive
COc1cc(SC)ccc1C(=O)N1CCN(c2ccccc2F)CC1	none
O=c1cc(-c2ccc(O)c(O)c2)oc2c(C3O[C@H](CO)[C@@H](O)[C@H](O)[C@H]3O)c(O)cc(O)c12 (stereo not given in full)	Rin1-Abl PPI inh 22.4 | Rin1-Abl confirm 37.0 | GFP quench 14.0
CCOC(=O)c1c(NC(=O)CN(C)C2CCN(C)CC2)sc(C(=O)Nc2ccccc2)c1C	Rin1-Abl PPI inh 7.6 | Rin1-Abl confirm inactive | GFP quench inactive
COc1ccc(C(C(=O)NCc2ccccc2)N(C(=O)c2snc(C(N)=O)c2N)c2ccccc2OC)cc1 (stereo not given)	Rin1-Abl PPI inh 12 | Rin1-Abl confirm 14 | GFP quench inactive
CCOC(=O)Nc1cc(=O)c([N+](=O)[O-])c(N)[nH]1	none (no result: Rin1-Abl PPI inh)
CCCC1(c2ccccc2)NC(=O)N(CCN2C(=O)c3ccccc3C2=O)C1=O (stereo not given)	none (no result: GalR3 antagonist, ARFGAP1 inhibitor, ASAP1 GAP inh)
COc1ccc(OC)c(C2=Nn3c(nnc3C3CCCCC3)SC2)c1	none
COC(=O)C1=C(C)N(Cc2ccccc2C(F)(F)F)C(=NCc2ccc(OC)cc2)NC1c1ccccc1C(F)(F)F (stereo not given)	none (no result: Rin1-Abl PPI inh)
COC(=O)c1ccc(C(=O)Nc2ccc3c(c2)C(=O)NC3=O)cc1	none
CCCc1c(O)nc(SCCN(CC)CC)[nH]c1=O	Rin1-Abl PPI inh 7.6 | Rin1-Abl confirm inactive | GFP quench inactive
CC(C)(C)OC(=O)N1CCC2CCN(S(C)(=O)=O)CC21 (stereo not given)	none (no result: Rin1-Abl PPI inh)
COc1cccc(CNC(=O)[C@H]2CCCN2C(=O)[C@H]2CCCN2C(=O)c2cccc(Cl)c2)c1	none (no result: Rin1-Abl PPI inh)
CC[C@]12c3[nH]c4ccc(OC)cc4c3CCN1C(=O)C(CC(=O)NCCCN(C)C)C[C@@H]2C(=O)N1CCN(C(=O)c2ccco2)CC1 (stereo not given in full)	Rin1-Abl PPI inh 21 | Rin1-Abl confirm 22 | GFP quench inactive | GFP quench DR inactive
COC(=O)c1ccsc1NS(C)(=O)=O	none (no result: Rin1-Abl PPI inh)
O=C(OCCCOC(=O)c1ccc(O)cc1)c1ccc(O)cc1	Rin1-Abl PPI inh 19.5 | Rin1-Abl confirm 16.8 | GFP quench inactive
Oc1c(CN2CCCCC2)ccc2cccnc12	Rin1-Abl PPI inh 34 | Rin1-Abl confirm inactive | GFP quench inactive
O=C1C=CC(=O)c2c(O)c(N3CCN(CCOCCO)CC3)c(Br)c(O)c21	Rin1-Abl PPI inh 39.4 | Rin1-Abl confirm 54.4 | GFP quench 25.0
CC(NS(=O)(=O)c1ccc2c(c1)CC(C)N2C(=O)C1CC1)c1ccccc1 (stereo not given)	Rin1-Abl PPI inh 9.5 | Rin1-Abl confirm inactive | GFP quench inactive
CCS(=O)(=O)c1ccc(N=Nc2ccc(O)c3ncccc23)c(OC)c1	none
N#CC(=C1Nc2ccccc2N1)S(=O)(=O)c1ccccc1	Rin1-Abl PPI inh 9.5 | Rin1-Abl confirm inactive | GFP quench inactive
Cn1cc(CNCc2cn[nH]c2-c2ccc(F)cc2)c(-c2ccc3c(c2)OCCO3)n1	none
COc1ccc(N(C(=O)c2snc(C(N)=O)c2N)C(C(=O)NCc2ccccc2)c2ccc(F)cc2)c(OC)c1 (stereo not given)	Rin1-Abl PPI inh 9.9 | Rin1-Abl confirm 11 | GFP quench inactive
Cc1cc(C)cc(Nc2ccc(C(=O)O)cc2N)c1	none
C=CCNc1cccc2c1S(=O)(=O)N[C@@H](CC(C)C)CO2	none (no result: Rin1-Abl PPI inh)
O=C(C1CCC(C(=O)N2CCCCC2)CC1)N1CCCCC1 (stereo not given)	Rin1-Abl PPI inh 6.2 | Rin1-Abl confirm inactive | GFP quench inactive
Cc1nc(Nc2cccc(O)c2)c2c3c(sc2n1)CCC3	Rin1-Abl PPI inh 45.5 | Rin1-Abl confirm 44.7 | GFP quench inactive | GFP quench DR inactive
COc1ccc(NC(=O)c2ccc(CNS(=O)(=O)c3cccc(OC)c3)cc2)cc1	none
COC(=O)C1=C(C)N(Cc2cccc(C(F)(F)F)c2)C(=NCc2cc(OC)c(OC)c(OC)c2)NC1c1ccccc1C(F)(F)F (stereo not given)	none (no result: Rin1-Abl PPI inh)
O=C1C(=Cc2ccco2)CCC1=Cc1ccco1	Rin1-Abl PPI inh 11.9 | Rin1-Abl confirm 16.8 | GFP quench 28.9
Cc1ccc(C2=C(O)C(=O)C(c3ccc(C)cc3)=C(O)C2=O)cc1	none
C[C@H](O)[C@@H]1CN2CCc3ccc(-c4ccc5c(c4)OCO5)cc3[C@@H]2C[C@@H]1N(C)C(=O)c1cccc(Cl)c1	none (no result: Rin1-Abl PPI inh)
O=C(Nc1c2c(nn1-c1ccc(F)cc1)CS(=O)C2)c1ccco1 (stereo not given)	none
COc1cc2c(C(=O)N3CCN(c4ccccc4F)CC3)cn(C)c(=O)c2cc1OC	Rin1-Abl PPI inh 8.9 | Rin1-Abl confirm 11.8 | GFP quench inactive
CCn1c(SCc2ccc(C(=O)OC)o2)nnc1-c1c[nH]c2ccccc12	Rin1-Abl PPI inh 13.6 (no result: GalR3 antagonist) | Rin1-Abl confirm 10.6 | GFP quench inactive
CCc1nc2nc(C)c(NS(=O)(=O)c3ccc(CC(C)C)cc3)c(=O)n2[nH]1	Rin1-Abl PPI inh 8.2 | Rin1-Abl confirm inactive | GFP quench inactive
Oc1ccc(-c2cn3c(n2)SCC3)cc1O	Rin1-Abl PPI inh 26 | Rin1-Abl confirm 20 | GFP quench 15
Cc1cccc(N2CC(C(=O)Nc3ccc(S(=O)(=O)N4CCCCC4)cc3)CC2=O)c1C (stereo not given)	Rin1-Abl PPI inh 13.2 | Rin1-Abl confirm 13.0 | GFP quench inactive
CN1OC[C@@H]2CN(CC3CCCCC3)[C@H](c3ccc(-c4ccc(C#N)cc4)cc3)C[C@@H]21	none (no result: Rin1-Abl PPI inh)
OCCN1CCN(c2cnc(-c3ccsc3)cn2)CC1	Rin1-Abl PPI inh 6.3 | Rin1-Abl confirm inactive | GFP quench inactive
Cc1ccc(NC2=C/C(=N/S(=O)(=O)c3cccs3)c3ccccc3C2=O)cc1C	none
O=C(c1ccccc1)N1CCC2CCN(CCc3ccccc3)CC21 (stereo not given)	none (no result: Rin1-Abl PPI inh)
COC(=O)[C@]12C[C@H](CC(=O)N3CCCC3)C(=O)N(Cc3ccccc3)C1=C[C@H](C1CCCC1)O[C@@H]2C	none (no result: Rin1-Abl PPI inh)
CCCCNc1ccc2c(c1)OC[C@H](Cc1ccccc1)NS2(=O)=O	none (no result: Rin1-Abl PPI inh)
Cc1cc(C)nc(SCC(=O)Nc2ccc(S(=O)(=O)N3CCCCC3)cc2)n1	Rin1-Abl PPI inh 6.3 | Rin1-Abl confirm inactive | GFP quench inactive
Cc1ccc(-c2nnc(N3CCN(C(=O)c4cccs4)CC3)c3ccccc23)cc1	Rin1-Abl PPI inh 6.3 | Rin1-Abl confirm inactive | GFP quench inactive
